Laboratory results published in publication PMC7181426 (Clinical Drug Investigation, 2020).
Values joined by “and” are separate entries in the source; they are usually repeats but may differ in a detail not shown here. Equal values may be shown once. Marks after values point to notes of the source that are not given here.

What was measured:
[1] = Safety: treatment-emergent adverse events, single-dose study; format: in vivo, human
Method in brief: (§1)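 Adverse events were monitored throughout the study in subjects randomized 3:1 to test compound or placebo. Single-dose subjects were discharged on day 3 and returned on day 7; twice-daily subjects were discharged on day 10 and returned on day 13. Events were coded by System Organ Class and preferred term (MedDRA 12.1). The investigator assessed relatedness and graded severity as mild, moderate or severe.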

[2] = Single-dose pharmacokinetics; format: in vivo, human; details: for CL/F, Mean (SD) / Aelast%, Mean (SD) / Aelast, Mean (SD): fasted; for Aelast%, Mean (SD) / Aelast, Mean (SD): urine
[3] = tested on: peripheral lymphocyte subsets; test: Peripheral lymphocyte subsets by flow cytometry, multiple-dose study; format: in vivo, human; details: 100 mg, 72 h after twice-daily dosing on day 7
[4] = Safety: treatment-emergent adverse events, multiple-dose study; format: in vivo, human; details: for Alanine aminotransferase increased / Any TEAE / Aspartate aminotransferase increased / Blood creatinine phosphokinase increased / Diarrhea / Feeling abnormal / Headache / Hot flush / Malaise / Neutrophil count decreased / Rash / White blood cell count increased: Japanese
Method in brief: as §1

[5] = tested on: SULT2A1, nicotinamide N-methyltransferase; details: cited from earlier work
[6] = cited from earlier work
STAT5 phosphorylation = test: Inhibition of STAT5 phosphorylation in IL-2-stimulated CD3-positive lymphocytes; format: in vivo, human; details: single doses 20–200 mg, Japanese and Caucasian
Multiple-dose = format: in vivo, human; details: for AUC: AUC12, Mean (SD); for Cmax: Mean (SD); for Tmax: Median; for Ae12%, Mean (SD) / Ae12, Mean (SD): urine
[7] = Caucasian, single dose 20 mg (n = 6)
[8] = Caucasian, single dose 60 mg (n = 6)
[9] = Caucasian, single dose 200 mg (n = 6)
[10] = Japanese, single dose 20 mg (n = 6)
[11] = Japanese, single dose 60 mg (n = 6)
[12] = Japanese, single dose 200 mg (n = 6)
[13] = Caucasian, single oral dose 20 mg
[14] = Caucasian, single oral dose 60 mg
[15] = Caucasian, single oral dose 200 mg
[16] = Japanese, single oral dose 20 mg
[17] = Japanese, single oral dose 60 mg
[18] = Japanese, single oral dose 200 mg
[19] = single- and multiple-dose studies
[20] = male, human, plasma, oral, 10 mg, Japanese, 10 mg bid, Day 1
[21] = male, human, plasma, oral, 10 mg, Japanese, 10 mg bid, Day 7
[22] = male, human, plasma, oral, 30 mg, Japanese, 30 mg bid, Day 1
[23] = male, human, plasma, oral, 30 mg, Japanese, 30 mg bid, Day 7
[24] = male, human, plasma, oral, 100 mg, Japanese, 100 mg bid, Day 1
[25] = male, human, plasma, oral, 100 mg, Japanese, 100 mg bid, Day 7

CL/F, Mean (SD) [2, 13]: 108.5 (30.0) L/h
CL/F, Mean (SD) [2, 14]: 117.8 (23.6) L/h
CL/F, Mean (SD) [2, 15]: 133.1 (15.0) L/h
CL/F, Mean (SD) [2, 16]: 78.9 (13.5) L/h
CL/F, Mean (SD) [2, 17]: 79.8 (19.2) L/h
CL/F, Mean (SD) [2, 18]: 79.8 (8.2) L/h
Tmax ([2]; male, human, plasma, oral, median tmax, range, single-dose administration, both Japanese and Caucasian subjects): 1 to 2 h
geometric mean ratio for dose-normalized AUCinf, higher in Japanese versus Caucasian subjects ([2]; single doses 20, 60, 200 mg): 33.8–66.4%
geometric mean ratio for dose-normalized Cmax, higher in Japanese versus Caucasian subjects ([2]; single doses 20, 60, 200 mg): 45.7–98.8%
AUCinf higher in Japanese subjects compared with Caucasian subjects ([2]; single doses 20 to 200 mg): 49%
Cmax higher in Japanese subjects compared with Caucasian subjects ([2]; single doses 20 to 200 mg): 70%
Dose proportionality of Cmax and AUCinf ([2]; single doses, dose range of 20–200 mg): demonstrated
Aelast%, Mean (SD) [2, 13]: 14.2 %dose and 14.2 (3.6) %dose
Aelast, Mean (SD) [2, 13]: 2.9 (0.7) mg
Aelast%, Mean (SD) [2, 14]: 10.6 (3.6) %dose
Aelast, Mean (SD) [2, 14]: 6.4 (2.2) mg
Aelast%, Mean (SD) [2, 15]: 9.9 %dose and 9.9 (1.2) %dose
Aelast, Mean (SD) [2, 15]: 19.8 (2.4) mg
Aelast%, Mean (SD) [2, 16]: 16.8 %dose and 16.8 (4.1) %dose
Aelast, Mean (SD) [2, 16]: 3.4 (0.8) mg
Aelast%, Mean (SD) [2, 17]: 14.8 (2.8) %dose
Aelast, Mean (SD) [2, 17]: 8.9 (1.7) mg
Aelast%, Mean (SD) [2, 18]: 12.5 %dose and 12.5 (2.7) %dose
Aelast, Mean (SD) [2, 18]: 25.1 (5.4) mg
CL/F, Mean (SD) (Multiple-dose; Japanese, 10 mg bid, Day 1): 87.7 (23.6) L/h
CL/F, Mean (SD) (Multiple-dose; Japanese, 10 mg bid, Day 7): 71.0 (13.6) L/h
CL/F, Mean (SD) (Multiple-dose; Japanese, 30 mg bid, Day 1): 83.3 (14.6) L/h
CL/F, Mean (SD) (Multiple-dose; Japanese, 30 mg bid, Day 7): 69.6 (13.5) L/h
CL/F, Mean (SD) (Multiple-dose; Japanese, 100 mg bid, Day 1): 71.2 (8.7) L/h
CL/F, Mean (SD) (Multiple-dose; Japanese, 100 mg bid, Day 7): 55.7 (9.3) L/h
AUC12 on day 7 higher than AUC12 after the first dose (Multiple-dose; Japanese, 10–100 mg bid): 25–37%
Cmax on day 7 higher than Cmax after the first dose (Multiple-dose; Japanese, 10–100 mg bid): 13–28%
Steady-state plasma concentrations achieved by (Multiple-dose; Japanese, twice-daily dosing, visual prediction): ≤ 3 days
half-life at 7 day (Multiple-dose; male, human, plasma, oral): 6 to 7.4 h
half-life (Multiple-dose; male, human, plasma, oral, 10 mg): 6 h
AUC (Multiple-dose; [20]): 114 ng·h/mL
AUC (Multiple-dose; [21]): 145 ng·h/mL
Cmax (Multiple-dose; [20]): 28.5 ng/mL
Cmax (Multiple-dose; [21]): 36.4 ng/mL
Tmax (Multiple-dose; [20]): 1.5 h
Tmax (Multiple-dose; [21]): 2.5 h
half-life (Multiple-dose; male, human, plasma, oral, 30 mg): 6.1 h
AUC (Multiple-dose; [22]): 354 ng·h/mL
AUC (Multiple-dose; [23]): 444 ng·h/mL
Cmax (Multiple-dose; [22]): 93.5 ng/mL
Cmax (Multiple-dose; [23]): 106 ng/mL
Tmax (Multiple-dose; [22]): 2 h
Tmax (Multiple-dose; [23]): 2 h
half-life (Multiple-dose; male, human, plasma, oral, 100 mg): 7.4 h
AUC (Multiple-dose; [24]): 1340 ng·h/mL
AUC (Multiple-dose; [25]): 1830 ng·h/mL
Cmax (Multiple-dose; [24]): 383 ng/mL
Cmax (Multiple-dose; [25]): 483 ng/mL
Tmax (Multiple-dose; [24]): 2 h
Tmax (Multiple-dose; [25]): 2 h
Ae12%, Mean (SD) (Multiple-dose; Japanese, 10 mg bid, Day 1): 14.9 (4.4) %dose
Ae12, Mean (SD) (Multiple-dose; Japanese, 10 mg bid, Day 1): 1.5 (0.4) mg
Ae12%, Mean (SD) (Multiple-dose; Japanese, 10 mg bid, Day 7): 32.0 (3.4) %dose
Ae12, Mean (SD) (Multiple-dose; Japanese, 10 mg bid, Day 7): 3.2 (0.3) mg
Ae12%, Mean (SD) (Multiple-dose; Japanese, 30 mg bid, Day 1): 15.6 (4.0) %dose
Ae12, Mean (SD) (Multiple-dose; Japanese, 30 mg bid, Day 1): 4.7 (1.2) mg
Ae12%, Mean (SD) (Multiple-dose; Japanese, 30 mg bid, Day 7): 26.4 %dose and 26.4 (4.2) %dose
Ae12, Mean (SD) (Multiple-dose; Japanese, 30 mg bid, Day 7): 7.9 (1.3) mg
Ae12%, Mean (SD) (Multiple-dose; Japanese, 100 mg bid, Day 1): 19.2 (2.7) %dose
Ae12, Mean (SD) (Multiple-dose; Japanese, 100 mg bid, Day 1): 19.2 (2.7) mg
Ae12%, Mean (SD) (Multiple-dose; Japanese, 100 mg bid, Day 7): 37.7 %dose and 37.7 (9.8) %dose
Ae12, Mean (SD) (Multiple-dose; Japanese, 100 mg bid, Day 7): 37.7 (9.8) mg
SMILES: NC(=O)c1cnc2[nH]ccc2c1N[C@@H]1[C@@H]2CC3C[C@H]1C[C@@](O)(C3)C2 [peficitinib, Peficitinib]
Any TEAE [1, 7]: 0 n (%)
Blood potassium increased [1, 7]: 0 n (%)
Diarrhea [1, 7]: 0 n (%)
White blood cell count increased [1, 7]: 0 n (%)
Any TEAE [1, 8]: 1 (16.7) n (%)
Blood potassium increased [1, 8]: 0 n (%)
Diarrhea [1, 8]: 1 (16.7)^b n (%)
White blood cell count increased [1, 8]: 0 n (%)
Any TEAE [1, 9]: 0 n (%)
Blood potassium increased [1, 9]: 0 n (%)
Diarrhea [1, 9]: 0 n (%)
White blood cell count increased [1, 9]: 0 n (%)
Any TEAE [1, 10]: 1 (16.7) n (%)
Blood potassium increased [1, 10]: 1 (16.7)^b n (%)
Diarrhea [1, 10]: 0 n (%)
White blood cell count increased [1, 10]: 0 n (%)
Any TEAE [1, 11]: 2 (33.3) n (%)
Blood potassium increased [1, 11]: 0 n (%)
Diarrhea [1, 11]: 0 n (%)
White blood cell count increased [1, 11]: 2 (33.3) n (%)
Any TEAE [1, 12]: 1 (16.7) n (%)
Blood potassium increased [1, 12]: 0 n (%)
Diarrhea [1, 12]: 0 n (%)
White blood cell count increased [1, 12]: 1 (16.7) n (%)
largest change: decrease in the subset of CD3+, CD45RA+ and total naïve cells [3]: 7.50%
Alanine aminotransferase increased ([4]; 10 mg bid for 7 days (n = 6)): 1 (16.7)^b n (%)
Any TEAE ([4]; 10 mg bid for 7 days (n = 6)): 2 (33.3) n (%)
Aspartate aminotransferase increased ([4]; 10 mg bid for 7 days (n = 6)): 1 (16.7)^b n (%)
Blood creatinine phosphokinase increased ([4]; 10 mg bid for 7 days (n = 6)): 1 (16.7)^b n (%)
Diarrhea ([4]; 10 mg bid for 7 days (n = 6)): 0 n (%)
Feeling abnormal ([4]; 10 mg bid for 7 days (n = 6)): 1 (16.7)^b n (%)
Headache ([4]; 10 mg bid for 7 days (n = 6)): 1 (16.7)^b n (%)
Hot flush ([4]; 10 mg bid for 7 days (n = 6)): 1 (16.7)^b n (%)
Malaise ([4]; 10 mg bid for 7 days (n = 6)): 0 n (%)
Neutrophil count decreased ([4]; 10 mg bid for 7 days (n = 6)): 0 n (%)
Rash ([4]; 10 mg bid for 7 days (n = 6)): 0 n (%)
White blood cell count increased ([4]; 10 mg bid for 7 days (n = 6)): 1 (16.7)^b n (%)
Alanine aminotransferase increased ([4]; 30 mg bid for 7 days (n = 6)): 0 n (%)
Any TEAE ([4]; 30 mg bid for 7 days (n = 6)): 3 (50.0) n (%)
Aspartate aminotransferase increased ([4]; 30 mg bid for 7 days (n = 6)): 0 n (%)
Blood creatinine phosphokinase increased ([4]; 30 mg bid for 7 days (n = 6)): 0 n (%)
Diarrhea ([4]; 30 mg bid for 7 days (n = 6)): 1 (16.7)^b n (%)
Feeling abnormal ([4]; 30 mg bid for 7 days (n = 6)): 0 n (%)
Headache ([4]; 30 mg bid for 7 days (n = 6)): 0 n (%)
Hot flush ([4]; 30 mg bid for 7 days (n = 6)): 0 n (%)
Malaise ([4]; 30 mg bid for 7 days (n = 6)): 0 n (%)
Neutrophil count decreased ([4]; 30 mg bid for 7 days (n = 6)): 0 n (%)
Rash ([4]; 30 mg bid for 7 days (n = 6)): 1 (16.7)^b n (%)
White blood cell count increased ([4]; 30 mg bid for 7 days (n = 6)): 2 (33.3)^d n (%)
Alanine aminotransferase increased ([4]; 100 mg bid for 7 days (n = 6)): 1 (16.7)^b n (%)
Any TEAE ([4]; 100 mg bid for 7 days (n = 6)): 4 (66.7) n (%)
Aspartate aminotransferase increased ([4]; 100 mg bid for 7 days (n = 6)): 0 n (%)
Blood creatinine phosphokinase increased ([4]; 100 mg bid for 7 days (n = 6)): 0 n (%)
Diarrhea ([4]; 100 mg bid for 7 days (n = 6)): 0 n (%)
Feeling abnormal ([4]; 100 mg bid for 7 days (n = 6)): 0 n (%)
Headache ([4]; 100 mg bid for 7 days (n = 6)): 0 n (%)
Hot flush ([4]; 100 mg bid for 7 days (n = 6)): 0 n (%)
Malaise ([4]; 100 mg bid for 7 days (n = 6)): 0 n (%)
Neutrophil count decreased ([4]; 100 mg bid for 7 days (n = 6)): 3 n (%) and 3 (50.0)^b n (%)
Rash ([4]; 100 mg bid for 7 days (n = 6)): 0 n (%)
White blood cell count increased ([4]; 100 mg bid for 7 days (n = 6)): 0 n (%)
tolerability ([4]; doses up to 200 mg daily for 7 days, healthy Japanese subjects): well tolerated
serious TEAEs or TEAEs resulting in discontinuation [4, 19]: no serious TEAEs or TEAEs resulting in discontinuation
severity of TEAEs [4, 19]: mild
Neutrophil counts recovered by ([4]; three subjects receiving 100 mg twice daily): ≤ 8 days
metabolizing enzymes [5]: metabolized by the sulfotransferase (SULT) isoenzyme, SULT2A1, and the methyltransferase isoenzyme, nicotinamide N-methyltransferase
median tmax ([6]; healthy, fasted, mainly Caucasian men, 3–30 mg ref 11): 1 h
attainment of steady-state plasma levels by ([6]; multiple twice-daily dosing (30–200 mg twice daily), USA ref 11): ≤ 3 days
cumulative amounts excreted unchanged in urine, range ([6]; primarily Caucasian population in the USA, single oral doses of 30–200 mg ref 11): 3.9 to 22.1 mg
Mean peak inhibition of STAT5 phosphorylation, dose dependence (STAT5 phosphorylation): increased with increasing single doses of peficitinib
